# Rpn11 inh: Rpn11 (PSMD14) deubiquitinase inhibitors, primary screen, biochemical, fluorescence polarization, uHTS; 26S proteasome non-ATPase regulatory subunit 14 (Homo sapiens), O00487; human 26S proteasome, Ub4-pepOG fluorescence polarization; 20S core pre-blocked with epoxomicin; inhibition, % at 20 µM; 360,000 tested, 0.59% active;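 active means inhibition at 20 µM, scaled to each plate's controls, above about 33%, limit read from the data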
# Target sequence (O00487 whole entry, looked up): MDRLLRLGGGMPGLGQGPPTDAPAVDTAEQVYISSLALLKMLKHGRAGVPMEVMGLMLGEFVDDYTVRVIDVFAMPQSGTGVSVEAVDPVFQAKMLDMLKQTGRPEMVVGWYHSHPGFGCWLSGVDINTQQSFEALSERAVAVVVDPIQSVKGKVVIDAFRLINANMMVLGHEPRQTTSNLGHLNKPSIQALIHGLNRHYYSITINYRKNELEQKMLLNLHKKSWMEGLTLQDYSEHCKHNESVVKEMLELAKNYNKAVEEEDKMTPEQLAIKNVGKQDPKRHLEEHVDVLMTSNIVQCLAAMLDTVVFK
# DNMT1 inh: human DNMT1 methyltransferase inhibitors, primary screen, biochemical, molecular beacon, fluorescence, HinP1I cleavage, uHTS; DNA (cytosine-5)-methyltransferase 1 (Homo sapiens), P26358; inhibition (reported as % activation of signal), % at 10 µM; 360,000 tested, 0.83% active; AID 588458, 2011; in the data active means inhibition above about 50%
# SUMO1-SIM PPI: modulators of SUMO1 protein-protein interactions, primary screen, biochemical, uHTS; SUMO1 binding to a labelled peptide, TR-FRET, 1 h; 360,000 tested, 0.33% active; AID 602429, 2012; inhibition, % at 20 µM; in the data active means inhibition above about 37%
# Target sequence (P63165 whole entry, looked up): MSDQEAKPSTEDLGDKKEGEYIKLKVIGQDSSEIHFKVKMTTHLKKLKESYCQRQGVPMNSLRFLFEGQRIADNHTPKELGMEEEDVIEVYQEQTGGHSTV
# LMPTP inh: LMPTP phosphatase inhibitors, primary screen, biochemical, fluorescence intensity, uHTS; 360,000 tested, 0.22% active; inhibition, % at 20 µM; recombinant LMPTP-A, OMFP fluorogenic substrate; AID 651560, 2012;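 active means compounds that cut the enzyme signal by at least half of the control window in the single-dose screen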;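 further: plate controls were DMSO wells with enzyme plus substrate for no effect and substrate without enzyme for full effect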
#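 test system = LMPTP-A | amount = 0.625 nM LMPTP-A final | reagent = fluorogenic phosphatase substrate OMFP at 400 µM final | incubation = 50 min at room temperature | benchmarks = no-enzyme low control, uninhibited high control | medium = Bis-Tris pH 6.0, DTT, detergent | signal = fluorescence intensity of OMFP turnover product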
# Scp1 inh: Scp-1 phosphatase inhibitors, primary screen, biochemical, colorimetric, uHTS; Carboxy-terminal domain RNA polymerase II polypeptide A small phosphatase 1 (Homo …; Recombinant Scp1, phosphopeptide, malachite green phosphate absorbance; inhibition, % at 20 µM; 340,000 tested, 0.88% active; AID 493091, 2011;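 active means inhibition above about 50% at 20 µM, limit read from the data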;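 further: plate controls were DMSO wells with enzyme for no effect and wells lacking enzyme for full effect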
# Target sequence (Q9GZU7 76-261 limits assumed): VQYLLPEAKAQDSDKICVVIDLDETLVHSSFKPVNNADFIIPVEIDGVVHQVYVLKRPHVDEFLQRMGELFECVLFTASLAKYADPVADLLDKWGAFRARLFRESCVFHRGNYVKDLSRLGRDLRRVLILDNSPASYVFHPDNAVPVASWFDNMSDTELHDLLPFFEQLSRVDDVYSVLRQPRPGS
#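 assay system = SCP-1 phosphatase catalytic domain, residues 76-261 | buffer or medium = 50 mM Tris acetate pH 5.5, 0.005% Tween-20, 10 mM MgCl2 | incubation = enzyme reaction 45 min at room temperature, colour 5 min, stabilisation 30 min | signal = Phosphate-binding colour reagent, absorbance read at 630 nm | measure = % inhibition at 20 µM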
# STEP inh: STEP phosphatase inhibitors, primary screen, biochemical, fluorescence intensity, uHTS | Tyrosine-protein phosphatase non-receptor type 5 (Homo sapiens), P54829 | recombinant STEP, OMFP fluorogenic substrate | inhibition, % at 20 µM | AID 588621, 2011 | 360,000 tested, 0.25% active;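 active means inhibition at 20 µM, scaled per plate between control wells, above about 37%, limit read from the data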;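 further: 0% = DMSO with enzyme and substrate and 100% = substrate only without enzyme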
#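 Assay system: isolated STEP enzyme / Timing: 20 min at room temperature, dark / Doses: 20 µM, 1% DMSO / Technique: fluorescence intensity, excitation 480 nm, emission 540 nm / Reagent: fluorogenic phosphatase substrate OMFP at 25 µM final / Measure: percent inhibition scaled to no-enzyme and uninhibited-enzyme controls, plate-pattern corrected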
# * marks the source's active call; other numbers are inactive results; . = no result given; + = active, no number. Hits are enriched below; roughly 2.3% of the tested compounds scored in any of these assays.
SMILES,Rpn11 inh,DNMT1 inh,SUMO1-SIM PPI,LMPTP inh,Scp1 inh,STEP inh
COc1ccc(CCNC(=O)c2noc(C)c2[N+](=O)[O-])cc1OC,-12,-5,-20,-1,-19,0
NC(=S)NNc1ccnc2cc(Cl)ccc12,0,-1,-12,-2,-5,4
Cc1ccc(CNC(=O)c2ccccc2N)cc1,-4,2,1,-1,-6,-2
COc1ccccc1N1CCN(S(=O)(=O)CCNC(=O)C23CC4CC(CC(C4)C2)C3)CC1,8,0,0,1,-9,1
N#CC(C#N)=C1C=C2C=C(N3CCOCC3)CCC2CC1 (stereo unspecified),.,+,-98,22,-4,-361
Cc1c(-c2ccccc2)c(-c2ccc(OCCN(C)C)cc2)n2ccccc12,30,-4,-42,80*,-5,-2
CSc1nc(N(CCO)CCO)c2sc3nc(-c4ccco4)c4c(c3c2n1)CCC4,.,96*,74*,68*,81*,56*
CC(=O)NC(NC(C)=O)c1ccc(N(C)C)cc1,4,4,-3,0,52*,-1
Clc1cccc(Cl)c1Cn1cnc(=NCc2ccco2)c2[nH]cnc21,1,1,2,84*,6,4
CC(=O)COC(=O)C1CCN(S(=O)(=O)c2cc([N+](=O)[O-])ccc2Cl)CC1,-11,56*,-13,3,45,10
CC(C)(C)OC(=O)NCCCCCO,0,-3,-1,-1,-3,0
Cc1cc(C)cc(NC(=O)c2ccc(CNc3c(N4CCOCC4)c(=O)c3=O)cc2)c1,17,-4,42*,1,-3,2
Cc1ccnc(NC(=O)CNC(=O)c2ccccc2Br)c1,-2,-1,0,0,7,4
O=C1CSC(c2cn(-c3ccccc3)nc2-c2cc3ccccc3oc2=O)N1Cc1ccccc1 (stereo unspecified),1,-7,55*,3,-18,6
C[N+]1(CC(O)COCC2COc3ccccc3O2)CCOCC1 (stereo unspecified),4,3,1,0,106*,-3
Cc1cccc(NS(=O)(=O)c2nnc(NC(=O)C3CCCCC3)s2)c1,5,-3,4,1,-9,-3
Cc1ccn2c(CNCC3OCCc4ccccc43)c(C(=O)N3CCCCCC3)nc2c1 (stereo unspecified),2,0,5,-1,-4,-2
COc1cc(OC)cc(C(=O)Nc2ccc(N3CCN(C(=O)c4cccs4)CC3)cc2)c1,-1,-4,42*,3,-2,3
Cc1sc(NC(=O)CSc2nnc3scc(-c4ccccc4)n23)c(C#N)c1C,2,7,45*,1,-6,2
N#CC(C#N)=C1C=C2C=C(N3CCCCCC3)CCC2CC1 (stereo unspecified),.,+,-10,7,5,-500
CN1OC[C@@H]2CN(S(=O)(=O)c3cc(Cl)cc(Cl)c3)[C@H](c3ccc(-c4ccc(C#N)cc4)cc3)C[C@@H]21,11,-3,1,3,.,1
Cc1nc(COC(=O)c2cc(O)c3ccccc3c2O)cs1,1,-12,-19,1,69*,-4
Cc1cccc(N2C(=O)CC(Sc3nc(-c4ccccc4)c4cc(Cl)ccc4n3)C2=O)c1 (stereo unspecified),3,-5,44*,1,-7,-1
NC(=S)N/N=C/c1coc2cc(Br)ccc2c1=O,42*,0,-1,0,-14,1
CC(NC(=O)c1ccc(S(=O)(=O)Nc2ccccc2Cl)cc1)c1ccncc1 (stereo unspecified),1,1,-2,2,-7,-1
SMILES,Rpn11 inh,DNMT1 inh,SUMO1-SIM PPI,LMPTP inh,Scp1 inh,STEP inh
COc1cc(C=Nc2cccc(C)c2)c(O)c([N+](=O)[O-])c1,39*,-11,-38,2,-3,28
COc1ccc(Cc2c(-c3ccc(C)cc3)nc3cc(C)c(Br)c(C)n23)c(C)c1,2,11,0,1,.,-3
O=C(CSc1nc2ccccc2c(=O)[nH]1)c1ccc(O)c(O)c1,-9,14,22,18,55*,2
O=C1NC(=S)S/C1=C/c1ccc(N2CCOCC2)o1,.,-4,-15,5,16,-7
Cc1ccc(C2=NNC(=O)C(c3c[nH]c4ccccc34)C2)cc1 (stereo unspecified),0,-4,55*,1,-11,2
COC(=O)c1ccccc1NC(=O)c1cc[n+]([O-])cc1,0,-1,-6,-1,0,2
O=C(NCCc1cccs1)c1ccc(Cl)cc1,5,0,0,0,-7,-2
O=C(N/N=C/c1ccsc1)c1cc2ccccc2o1,1,-1,-7,0,18,6
O=C1CC(C(=O)Nc2ccc(C(=O)O)cc2)C(c2ccccc2)O1 (stereo unspecified),-1,1,-1,-2,-11,-5
C=CCn1c(Cc2ccccc2)n[nH]c1=S,-4,1,6,-4,-1,5
Cc1cc(C(=O)O)ccc1-c1ccc(/C=C2\SC(=O)N(CC(=O)Nc3ccc4c(c3)OCO4)C2=O)o1,18,101*,73*,80*,.,64*
NC(=O)C1CCN(c2cc(Cl)nc(N)n2)CC1,-5,0,1,0,9,-1
CN(C)CCNc1ccc2ncn3c4ccc(O)cc4c(=O)c1c23,-181,86*,-59,63*,-13,-6
O=C1C=C(Nc2ccc(F)cc2)c2ccccc2C1=O,5,54*,-39,5,0,7
CCN1/C(=C/C=C/c2sc3ccccc3[n+]2CC)Sc2ccccc21,.,29,-31,62*,4,3
